Data taken from ChEMBL document CHEMBL3774372, “Design, physico-chemical properties and biological evaluation of some new N-[(phenoxy)alkyl]- and N-{2-[2-(phenoxy)ethoxy]ethyl}aminoalkanols as anticonvulsant agents” (Bioorg Med Chem, 2016).
Calls of active or inactive are those of the source.

Tests used:
Vibrio harveyi [1] = test: Mutagenicity in Vibrio harveyi BB7XM assessed as number of colonies after 48 hrs (reference value: 14 no_unit); format: ADME, organism-based; settings: in vivo
Outline: (§1)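 Vibrio harveyi mutagenicity test: test compound was added to exponentially growing cultures (A600 = 0.1, 30 °C) and grown to OD600 0.3–0.4. Then 5 × 10^6 cells were plated on BOSS agar with neomycin (final 100 µg/mL) and incubated 48 h at 30 °C. Neomycin-resistant colonies were counted. Triplicate; controls were water, DMSO and NQNO 40 ng/mL.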

Mus musculus [2] = test: Anticonvulsant activity in mouse assessed as protection against 6 Hz psychomotor seizure at 50 mg/kg, ip after 4 hrs; format: functional, organism-based
Outline: (§2)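 Suspension in 0.5% methylcellulose given ip to mice; corneal stimulation with 0.2 ms monopolar rectangular pulses at 6 Hz for 3 s from a constant current device, mice restrained then released to observation cage. Protected if normal exploratory behaviour resumed within 10 s of stimulation. Scored as protected/tested, 4 mice per group.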

Vibrio harveyi [3] = test: Mutagenicity in Vibrio harveyi BB7 assessed as number of colonies after 48 hrs (reference value: 13 to 14 no_unit); format: ADME, organism-based; settings: in vivo; outline: as §1
Vibrio harveyi [4] = test: Antimutagenic activity against Vibrio harveyi BB7 assessed as inhibition of NQNO-induced mutagenicity after 48 hrs; format: functional
Outline: (§3)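 V. harveyi cultures grown exponentially to A600 0.1 at 30 °C, exposed to test compound for 15 min, then to NQNO, and grown on to A600 0.3–0.4. 5 × 10⁶ cells plated on BOSS agar with neomycin (100, final). Neomycin-resistant colonies counted after 48 h at 30 °C. Result given as % inhibition of NQNO mutagenicity; three independent repeats.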

Vibrio harveyi [5] = test: Antimutagenic activity against Vibrio harveyi BB7M assessed as inhibition of NQNO-induced mutagenicity after 48 hrs; format: functional; outline: as §3
Mus musculus [6] = test: Neurotoxicity in mouse at 50 mg/kg, ip after 0.5 hrs by rotarod test; format: toxicity, organism-based; settings: in vivo
Outline: (§4)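 Mice were dosed ip with compound suspended in 0.5% methylcellulose. Rotarod: a 1 in. knurled rod turning at 6 rpm. Neurotoxicity was scored as failure to stay on the rod for at least 1 min in each of three trials. Results are given as the number of animals affected out of the number tested.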

Vibrio harveyi [7] = test: Mutagenicity in Vibrio harveyi BB7X assessed as number of colonies after 48 hrs (reference value: 15 to 16 no_unit); format: ADME, organism-based; settings: in vivo; outline: as §1
Vibrio harveyi [8] = test: Mutagenicity in Vibrio harveyi BB7M assessed as number of colonies after 48 hrs (reference value: 13 to 14 no_unit); format: ADME, organism-based; settings: in vivo; outline: as §1
Mus musculus [9] = test: Anticonvulsant activity in mouse assessed as protection against 6 Hz psychomotor seizure at 50 mg/kg, ip after 1 hr; format: functional, organism-based; outline: as §2
Mus musculus [10] = test: Anticonvulsant activity in mouse assessed as protection against 6 Hz psychomotor seizure at 50 mg/kg, ip after 2 hrs; format: functional, organism-based; outline: as §2
Vibrio harveyi [11] = test: Antimutagenic activity against Vibrio harveyi BB7X assessed as inhibition of NQNO-induced mutagenicity after 48 hrs; format: functional; outline: as §3
Mus musculus [12] = test: Neurotoxicity in mouse at 50 mg/kg, ip after 4 hrs by rotarod test; format: toxicity, organism-based; settings: in vivo; outline: as §4
Vibrio harveyi [13] = test: Antimutagenic activity against Vibrio harveyi BB7XM assessed as inhibition of NQNO-induced mutagenicity after 48 hrs; format: functional; outline: as §3
Mus musculus [14] = test: Neurotoxicity in mouse at 50 mg/kg, ip after 1 hr by rotarod test; format: toxicity, organism-based; settings: in vivo; outline: as §4
Mus musculus [15] = test: Neurotoxicity in mouse at 50 mg/kg, ip after 2 hrs by rotarod test; format: toxicity, organism-based; settings: in vivo; outline: as §4
Mus musculus [16] = test: Anticonvulsant activity in mouse assessed as protection against subcutaneous pentylenetetrazol-induced seizures at 300 mg/kg, ip measured after 0.5 hrs; format: functional, organism-based
Outline: (§5)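 Mice dosed ip as 0.5% methylcellulose suspension; pentylenetetrazole 85 mg/kg in 0.9% NaCl injected subcutaneously into posterior midline, animals watched at least 30 min. Protection = no threshold seizure (single clonic spasm episode lasting ≥5 s); scored protected/tested.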

Mus musculus [17] = test: Anticonvulsant activity in mouse assessed as protection against maximal electric shock-induced seizures at 300 mg/kg, ip measured after 0.5 hrs; format: functional, organism-based
Outline: (§6)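 Mice dosed ip with suspension in 0.5% methylcellulose; maximal electroshock applied at the listed time after dosing. Protection = abolition of hindlimb tonic extension component of seizure; reported as animals protected/animals tested.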

Mus musculus [18] = test: Neurotoxicity in mouse at 30 mg/kg, ip after […] by rotarod test; format: toxicity, organism-based; settings: in vivo
Mus musculus [19] = test: Neurotoxicity in mouse at 100 mg/kg, ip after 1 hr by rotarod test; format: toxicity, organism-based; settings: in vivo; outline: as §4
Mus musculus [20] = test: Anticonvulsant activity in mouse assessed as protection against maximal electric shock-induced seizures at 100 mg/kg, ip measured after 1 hr; format: functional, organism-based; outline: as §6
Mus musculus [21] = test: Anticonvulsant activity in mouse assessed as protection against subcutaneous pentylenetetrazol-induced seizures at 100 mg/kg, ip measured after 4 hrs; format: functional, organism-based; outline: as §5
Mus musculus [22] = test: Neurotoxicity in mouse at 300 mg/kg, ip after 4 hrs by rotarod test; format: toxicity, organism-based; settings: in vivo; outline: as §4
Mus musculus [23] = test: Anticonvulsant activity in mouse assessed as protection against maximal electric shock-induced seizures at 100 mg/kg, ip measured after 4 hrs; format: functional, organism-based; outline: as §6
Mus musculus [24] = test: Anticonvulsant activity in mouse assessed as protection against subcutaneous pentylenetetrazol-induced seizures at 100 mg/kg, ip measured after 0.5 hrs; format: functional, organism-based; outline: as §5
Mus musculus [25] = test: Anticonvulsant activity in mouse assessed as protection against maximal electric shock-induced seizures at 100 mg/kg, ip measured after […]; format: functional, organism-based
Mus musculus [26] = test: Anticonvulsant activity in mouse assessed as protection against maximal electric shock-induced seizures at 30 mg/kg, ip measured after 0.5 hrs; format: functional, organism-based; outline: as §6
Mus musculus [27] = test: Anticonvulsant activity in mouse assessed as protection against subcutaneous pentylenetetrazol-induced seizures at 300 mg/kg, ip measured after 4 hrs; format: functional, organism-based; outline: as §5
Mus musculus [28] = test: Anticonvulsant activity in mouse assessed as protection against maximal electric shock-induced seizures at 300 mg/kg, ip measured after 4 hrs; format: functional, organism-based; outline: as §6
Mus musculus [29] = test: Anticonvulsant activity in mouse assessed as protection against subcutaneous pentylenetetrazol-induced seizures at 30 mg/kg, ip measured after 4 hrs; format: functional, organism-based; outline: as §5
Mus musculus [30] = test: Anticonvulsant activity in mouse assessed as protection against maximal electric shock-induced seizures at 100 mg/kg, ip measured after 0.5 hrs; format: functional, organism-based; outline: as §6
Mus musculus [31] = test: Neurotoxicity in mouse at 300 mg/kg, ip after 0.5 hrs by rotarod test; format: toxicity, organism-based; settings: in vivo; outline: as §4
Mus musculus [32] = test: Anticonvulsant activity in mouse assessed as protection against maximal electric shock-induced seizures at 30 mg/kg, ip measured after 4 hrs; format: functional, organism-based; outline: as §6
Mus musculus [33] = test: Anticonvulsant activity in mouse assessed as protection against subcutaneous pentylenetetrazol-induced seizures at 30 mg/kg, ip measured after 0.5 hrs; format: functional, organism-based; outline: as §5
Rattus norvegicus [34] = test: Anticonvulsant activity in rat assessed as protection against maximal electric shock-induced seizures at 30 mg/kg, po measured after […]; format: functional, organism-based
Mus musculus [35] = test: Anticonvulsant activity in mouse assessed as protection against maximal electric shock-induced seizures at 3 mg/kg, ip measured after 0.5 hrs; format: functional, organism-based; outline: as §6
Mus musculus [36] = test: Neurotoxicity in mouse at 30 mg/kg, ip after 0.5 hrs by rotarod test; format: toxicity, organism-based; settings: in vivo; outline: as §4
Mus musculus [37] = test: Neurotoxicity in mouse at 10 mg/kg, ip after 0.5 hrs by rotarod test; format: toxicity, organism-based; settings: in vivo; outline: as §4
Rattus norvegicus [38] = test: Neurotoxicity in rat at 30 mg/kg, po after 2 hrs by rotarod test; format: toxicity, organism-based; settings: in vivo
Mus musculus [39] = test: Neurotoxicity in mouse at 100 mg/kg, ip after 0.5 hrs by rotarod test; format: toxicity, organism-based; settings: in vivo; outline: as §4
Rattus norvegicus [40] = test: Anticonvulsant activity in rat assessed as protection against maximal electric shock-induced seizures at 30 mg/kg, po measured after 1 hr; format: functional, organism-based
Outline: (§7)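 Rats dosed ip or orally as 0.5% methylcellulose suspension; maximal electroshock at listed time. Protection = abolition of hindlimb tonic extension; 4 rats per group, scored protected/tested.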

Rattus norvegicus [41] = test: Neurotoxicity in rat at 30 mg/kg, po after […] by rotarod test; format: toxicity, organism-based; settings: in vivo
Mus musculus [42] = test: Anticonvulsant activity in mouse assessed as protection against maximal electric shock-induced seizures at 10 mg/kg, ip measured after 0.5 hrs; format: functional, organism-based; outline: as §6
Rattus norvegicus [43] = test: Anticonvulsant activity in rat assessed as protection against maximal electric shock-induced seizures at 30 mg/kg, po measured after 2 hrs; format: functional, organism-based; outline: as §7
Mus musculus [44] = test: Neurotoxicity in mouse at 3 mg/kg, ip after 0.5 hrs by rotarod test; format: toxicity, organism-based; settings: in vivo; outline: as §4
Rattus norvegicus [45] = test: Neurotoxicity in rat at 30 mg/kg, po after 1 hr by rotarod test; format: toxicity, organism-based; settings: in vivo
Rattus norvegicus [46] = test: Anticonvulsant activity in rat assessed as protection against maximal electric shock-induced seizures at 30 mg/kg, po measured after 4 hrs; format: functional, organism-based; outline: as §7
Mus musculus [47] = test: Neurotoxicity in mouse at 30 mg/kg, ip after 4 hrs by rotarod test; format: toxicity, organism-based; settings: in vivo; outline: as §4
Rattus norvegicus [48] = test: Anticonvulsant activity in rat assessed as protection against maximal electric shock-induced seizures at 30 mg/kg, po measured after 0.5 hrs; format: functional, organism-based; outline: as §7
Rattus norvegicus [49] = test: Neurotoxicity in rat at 30 mg/kg, po after 0.5 hrs by rotarod test; format: toxicity, organism-based; settings: in vivo
Rattus norvegicus [50] = test: Neurotoxicity in rat at 30 mg/kg, po after 4 hrs by rotarod test; format: toxicity, organism-based; settings: in vivo

For `Cc1cc(C)c(OCCOCCN[C@@H]2CCCC[C@H]2O)c(C)c1` (racemic), the Activity (Vibrio harveyi [1]) was 26, the Activity (Mus musculus [2]) was “inactive” and the Activity (Vibrio harveyi [3]) was 20. For the same molecule, the “inhibition (INH)” value (Vibrio harveyi [4]) was 62%, the “inhibition (INH)” value (Vibrio harveyi [5]) was 27% and the Activity (Mus musculus [6]) was “Non-toxic”. The Activity (Vibrio harveyi [7]) was 15, the Activity (Vibrio harveyi [8]) was 10 and the Activity (Mus musculus [9]) was “inactive”. For the same molecule, the Activity (Mus musculus [10]) was “inactive”, the “inhibition (INH)” value (Vibrio harveyi [11]) was 0% and the Activity (Mus musculus [12]) was “Non-toxic”. For the same molecule, the “inhibition (INH)” value (Vibrio harveyi [13]) was 0%, the Activity (Mus musculus [14]) was “Non-toxic” and the Activity (Mus musculus [15]) was “Non-toxic”.
For `Cc1cccc(OCCCNCC(O)c2ccccc2)c1C` (stereo not drawn), the Activity (Mus musculus [16]) was “inactive”, the Activity (Mus musculus [17]) was “Active” and the Activity (Mus musculus [18]) was “Toxic”. The Activity (Mus musculus [19]) was “Toxic”, the Activity (Mus musculus [20]) was “inactive” and the Activity (Mus musculus [21]) was “inactive”. The Activity (Mus musculus [22]) was “Toxic”, the Activity (Mus musculus [23]) was “inactive” and the Activity (Mus musculus [24]) was “inactive”. For the same molecule, the Activity (Mus musculus [25]) was “inactive”, the Activity (Mus musculus [26]) was “inactive” and the Activity (Mus musculus [27]) was “inactive”. For the same molecule, the Activity (Mus musculus [28]) was “inactive”, the Activity (Mus musculus [29]) was “inactive” and the Activity (Mus musculus [30]) was “inactive”. For the same molecule, the Activity (Mus musculus [31]) was “Toxic”, the Activity (Mus musculus [32]) was “inactive” and the Activity (Mus musculus [33]) was “inactive”.
`CC[C@@H](CO)NCCOCCOc1c(C)cccc1C` was tested, and the Activity (Rattus norvegicus [34]) was “inactive”, the Activity (Vibrio harveyi [1]) was 22 and the Activity (Mus musculus [35]) was “inactive”. The Activity (Mus musculus [36]) was “Non-toxic”, the Activity (Mus musculus [37]) was “Non-toxic” and the Activity (Rattus norvegicus [38]) was “Non-toxic”. The Activity (Mus musculus [39]) was “Toxic”, the Activity (Rattus norvegicus [40]) was “inactive” and the Activity (Vibrio harveyi [3]) was 28. The Activity (Rattus norvegicus [41]) was “Non-toxic”, the Activity (Mus musculus [42]) was “inactive” and the “inhibition (INH)” value (Vibrio harveyi [4]) was 88%. The “inhibition (INH)” value (Vibrio harveyi [5]) was 52%, the Activity (Mus musculus [26]) was “Active” and the Activity (Rattus norvegicus [43]) was “inactive”. For the same molecule, the Activity (Vibrio harveyi [7]) was 27, the Activity (Vibrio harveyi [8]) was 26 and the Activity (Mus musculus [44]) was “Non-toxic”. The “inhibition (INH)” value (Vibrio harveyi [11]) was 22%, the Activity (Rattus norvegicus [45]) was “Non-toxic” and the Activity (Mus musculus [29]) was “inactive”. The Activity (Rattus norvegicus [46]) was “inactive”, the Activity (Mus musculus [47]) was “Non-toxic” and the “inhibition (INH)” value (Vibrio harveyi [13]) was 15%. The Activity (Mus musculus [31]) was “Toxic”, the Activity (Rattus norvegicus [48]) was “inactive” and the Activity (Rattus norvegicus [49]) was “Non-toxic”. For the same molecule, the Activity (Mus musculus [32]) was “inactive”, the Activity (Rattus norvegicus [50]) was “Non-toxic” and the Activity (Mus musculus [33]) was “inactive”.
